Assay results pooled from the literature.
Each line is one published result; the experiments were not run side by side.
Target: Serine/threonine-protein kinase 17A (STK17A, Homo sapiens, UniProt Q9UEE5)
Read-out: enzyme activity
Sequence (Q9UEE5 1-414, as in one of the studies): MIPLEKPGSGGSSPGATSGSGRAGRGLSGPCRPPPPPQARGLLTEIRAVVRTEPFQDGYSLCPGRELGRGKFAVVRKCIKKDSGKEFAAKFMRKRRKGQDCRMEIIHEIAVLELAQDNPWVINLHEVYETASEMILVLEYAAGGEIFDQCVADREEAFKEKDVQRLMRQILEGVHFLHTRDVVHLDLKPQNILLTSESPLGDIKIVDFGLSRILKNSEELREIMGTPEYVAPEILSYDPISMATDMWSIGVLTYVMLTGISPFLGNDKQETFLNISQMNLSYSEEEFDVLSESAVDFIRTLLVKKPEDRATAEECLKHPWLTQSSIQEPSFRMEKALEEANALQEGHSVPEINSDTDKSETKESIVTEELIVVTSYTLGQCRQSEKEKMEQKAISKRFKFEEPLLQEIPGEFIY

Compound	test	conditions	remaining activity [%]
Cc1nn(CC(F)(F)F)cc1Nc1ncc(C2CC2)c(NCc2ccc(S(N)(=O)=O)cc2)n1	inhibitor, radiometric	1 µM	105
Cc1ccc(C(=O)Nc2ccc(CN3CCN(C)CC3)c(C(F)(F)F)c2)cc1C#Cc1cnc2cccnn12	–	23.5 nM	100
Cc1cnc(NC2CCOCC2)nc1-n1cnc(C(=O)NC(CN)c2cc(F)cc(Cl)c2)c1 (centres unmarked)	inhibitor, radiometric	1 µM	100
Cc1nn(CC(F)(F)F)cc1Nc1ncc(Br)c(NCCc2cnc[nH]2)n1	inhibitor, radiometric	1 µM	63
O=C(Nc1cnn(-c2csc(C(=O)NC3COC3)c2)c1)Nc1ccccc1Cl	inhibitor	5 µM	98.4
CC(C)(O)[C@H]1CC[C@H](Nc2ccc3ncc(-c4cccc(C(F)(F)F)c4)n3n2)CC1	inhibitor	1 µM	106
Cc1nn(CC(F)(F)F)cc1Nc1ncc(Br)c(NCc2ccc(S(N)(=O)=O)cc2)n1	inhibitor, radiometric	1 µM	93
CCCOc1ccc(OC)c(F)c1C(=O)c1ccc(C(=O)N[C@@H]2CNC[C@H]2NC(=O)c2ccc3[nH]ncc3c2)cc1	inhibitor	10 µM	7
CCN(CC)c1ccc(C2=NNC(=O)CC2C)cc1[N+](=O)[O-] (centres unmarked)	inhibitor	10 µM	100
COc1cc(Cl)c(C(=O)N[C@@H](CN[C@H]2CC[C@@H](N)CC2)Cc2ccc(C#N)cc2)cc1-c1ccc(CN[C@H](C)c2ccc(C)cc2)o1	inhibitor	1 µM	70
CC(C)(C)c1nc2c(s1)c1nc(N)ncc1c1ccc(NS(=O)(=O)c3c(F)cccc3F)c(F)c12	inhibitor, radiometric	1 µM	80
O=C(Nc1cnn(-c2csc(C(=O)NC3COC3)c2)c1)Nc1c(F)cccc1Cl	inhibitor	5 µM	89.4
O=c1cc(-c2cccc3c2Sc2ccccc2S3)oc(N2CCOCC2)c1	inhibitor	0.5 µM	98.2
NS(=O)(=O)c1ccc(CNc2nc(Nc3cccc(CN4CCOCC4)c3)ncc2C2CC2)cc1	inhibitor, radiometric	1 µM	108
